“And” between values parts separate entries of the source, which are not always exact repeats. Identical values can stand only once.
Test system: U2OS
Test: Multiplex assay against U2OS
Format: toxicity, cell-based
Settings: human
In short: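 Live cells were stained at seeding with Hoechst33342, BioTracker Green Microtubule Cytoskeleton Dye, MitoTracker Red and Annexin V Alexa Fluor 680. Following compound addition, they were imaged on a CQ1 microscope at 37°C and 5% CO2 and gated by CellPathfinder machine learning into Hoechst high-intensity objects or normal cells, with normal cells split into healthy, pyknosed or fragmented nuclei and pyknosed cells into mitotic or apoptotic. Tubulin, mitochondrial-mass and membrane-permeability phenotypes are per cents of healthy-nucleus cells.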

[1] = 12 h, 1 µM, compound concentration 1 uM, replicate 1
[2] = 12 h, 1 µM, compound concentration 1 uM, replicate 2
[3] = 12 h, 10 µM, compound concentration 10 uM, replicate 1
[4] = 12 h, 10 µM, compound concentration 10 uM, replicate 2
[5] = 24 h, 1 µM, compound concentration 1 uM, replicate 1
[6] = 24 h, 1 µM, compound concentration 1 uM, replicate 2
[7] = 24 h, 10 µM, compound concentration 10 uM, replicate 1
[8] = 24 h, 10 µM, compound concentration 10 uM, replicate 2
[9] = 48 h, 10 µM, compound concentration 10 uM, replicate 1
[10] = 48 h, 10 µM, compound concentration 10 uM, replicate 2

CCOC(=O)Nc1cc(-c2ccc(C)c(NS(C)(=O)=O)c2)nn2c(C)nnc12
Population Apoptotic (%) [1]: 83% | Population Fragmented Nuclei (%) [1]: 7% | Population Healthy Nuclei (%) [1]: 89% | Population Hoechst High Intensity Objects (%) [1]: 2% | Population Membrane Permeable-Phenotype (%) [1]: 9% | Population Mitochondria Different-Phenotype (%) [1]: 27% | Population Mitotic Cells (%) [1]: 16% | Population Normal (%) [1]: 97% | Population Pyknosed Nuclei (%) [1]: 3% | Population Tubulin-Different-Phenotype (%) [1]: 26% | Total Cell Count [1]: 184 | Population Apoptotic (%) [2]: 100% | Population Fragmented Nuclei (%) [2]: 11% | Population Healthy Nuclei (%) [2]: 88% | Population Hoechst High Intensity Objects (%) [2]: 11% | Population Membrane Permeable-Phenotype (%) [2]: 7% | Population Mitochondria Different-Phenotype (%) [2]: 31% | Population Mitotic Cells (%) [2]: 0% | Population Normal (%) [2]: 88% | Population Pyknosed Nuclei (%) [2]: 0% | Population Tubulin-Different-Phenotype (%) [2]: 47% | Total Cell Count [2]: 152 | Population Apoptotic (%) [3]: 36% and 50% | Population Fragmented Nuclei (%) [3]: 7% and 3% | Population Healthy Nuclei (%) [3]: 85% and 87% | Population Hoechst High Intensity Objects (%) [3]: 4% and 3% | Population Membrane Permeable-Phenotype (%) [3]: 2% and 7% | Population Mitotic Cells (%) [3]: 63% and 50% | Population Normal (%) [3]: 95% and 96% | Population Pyknosed Nuclei (%) [3]: 7% and 8% | Total Cell Count [3]: 284 and 216 | Population Fragmented Nuclei (%) [4]: 8% and 6% | Population Healthy Nuclei (%) [4]: 86% and 89% | Population Hoechst High Intensity Objects (%) [4]: 2% and 10% | Population Membrane Permeable-Phenotype (%) [4]: 0% and 6% | Population Mitochondria Different-Phenotype (%) [4]: 11% and 29% | Population Mitotic Cells (%) [4]: 60% and 100% | Population Normal (%) [4]: 97% and 89% | Population Pyknosed Nuclei (%) [4]: 5% and 3% | Population Tubulin-Different-Phenotype (%) [4]: 89% and 30% | Total Cell Count [4]: 101 and 206 | Population Apoptotic (%) [5]: 22% | Population Fragmented Nuclei (%) [5]: 7% | Population Healthy Nuclei (%) [5]: 88% | Population Hoechst High Intensity Objects (%) [5]: 2% | Population Mitochondria Different-Phenotype (%) [5]: 32% | Population Mitotic Cells (%) [5]: 77% | Population Normal (%) [5]: 97% | Population Pyknosed Nuclei (%) [5]: 3% | Population Tubulin-Different-Phenotype (%) [5]: 32% | Total Cell Count [5]: 257 | Population Apoptotic (%) [6]: 20% | Population Fragmented Nuclei (%) [6]: 9% | Population Healthy Nuclei (%) [6]: 84% | Population Hoechst High Intensity Objects (%) [6]: 7% | Population Membrane Permeable-Phenotype (%) [6]: 4% | Population Mitochondria Different-Phenotype (%) [6]: 34% | Population Mitotic Cells (%) [6]: 80% | Population Normal (%) [6]: 92% | Population Pyknosed Nuclei (%) [6]: 5% | Population Tubulin-Different-Phenotype (%) [6]: 59% | Total Cell Count [6]: 195 | Population Fragmented Nuclei (%) [7]: 5% | Population Healthy Nuclei (%) [7]: 87% and 93% | Population Hoechst High Intensity Objects (%) [7]: 3% and 1% | Population Membrane Permeable-Phenotype (%) [7]: 1% and 4% | Population Mitochondria Different-Phenotype (%) [7]: 11% and 18% | Population Mitotic Cells (%) [7]: 88% and 33% | Population Normal (%) [7]: 96% and 98% | Population Pyknosed Nuclei (%) [7]: 7% and 3% | Total Cell Count [7]: 378 and 305 | Population Apoptotic (%) [8]: 28% and 53% | Population Fragmented Nuclei (%) [8]: 3% and 7% | Population Healthy Nuclei (%) [8]: 90% and 86% | Population Hoechst High Intensity Objects (%) [8]: 2% and 9% | Population Membrane Permeable-Phenotype (%) [8]: 0% and 5% | Population Mitochondria Different-Phenotype (%) [8]: 16% and 30% | Population Mitotic Cells (%) [8]: 71% and 46% | Population Normal (%) [8]: 97% and 90% | Population Pyknosed Nuclei (%) [8]: 5% and 6% | Population Tubulin-Different-Phenotype (%) [8]: 96% and 35% | Total Cell Count [8]: 137 and 273 | Population Apoptotic (%) [9]: 36% | Population Fragmented Nuclei (%) [9]: 5% | Population Healthy Nuclei (%) [9]: 91% | Population Hoechst High Intensity Objects (%) [9]: 1% | Population Mitochondria Different-Phenotype (%) [9]: 10% | Population Mitotic Cells (%) [9]: 63% | Population Normal (%) [9]: 98% | Population Pyknosed Nuclei (%) [9]: 3% | Population Tubulin-Different-Phenotype (%) [9]: 98% | Total Cell Count [9]: 662 | Population Apoptotic (%) [10]: 17% | Population Fragmented Nuclei (%) [10]: 2% | Population Healthy Nuclei (%) [10]: 90% | Population Hoechst High Intensity Objects (%) [10]: 2% | Population Membrane Permeable-Phenotype (%) [10]: 0% | Population Mitochondria Different-Phenotype (%) [10]: 12% | Population Mitotic Cells (%) [10]: 82% | Population Normal (%) [10]: 97% | Population Pyknosed Nuclei (%) [10]: 6% | Population Tubulin-Different-Phenotype (%) [10]: 91% | Total Cell Count [10]: 261

Source: ChEMBL document CHEMBL4689842, “EUbOPEN Chemogenomics Library wave 1” (2021)
